Molecules are shown by their SMILES.

The values that follow come from ChEMBL document CHEMBL2401669, “Discovery and structure-activity relationships of ent-Kaurene diterpenoids as potent and selective 11β-HSD1 inhibitors: potential impact in diabetes” (Eur J Med Chem, 2013).

Experiment [1] concerns the target T1, 11-beta-hydroxysteroid dehydrogenase type 2 (Homo sapiens, UniProt P80365).
T1 sequence (P80365 whole entry): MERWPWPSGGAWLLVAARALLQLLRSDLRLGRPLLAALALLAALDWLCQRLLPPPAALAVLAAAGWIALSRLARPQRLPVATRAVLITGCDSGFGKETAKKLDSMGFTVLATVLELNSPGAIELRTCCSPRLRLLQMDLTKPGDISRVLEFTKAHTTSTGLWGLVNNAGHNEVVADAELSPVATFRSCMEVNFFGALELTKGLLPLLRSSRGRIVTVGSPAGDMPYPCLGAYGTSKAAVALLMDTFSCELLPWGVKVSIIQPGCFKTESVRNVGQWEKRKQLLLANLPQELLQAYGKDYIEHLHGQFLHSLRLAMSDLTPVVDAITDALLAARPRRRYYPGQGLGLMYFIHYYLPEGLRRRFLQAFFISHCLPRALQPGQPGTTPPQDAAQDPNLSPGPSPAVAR
Description: Inhibition of human 11beta-HSD2.

A further experiment is filed under the species Mus musculus. Description: Selectivity ratio of IC50 for mouse 11beta-HSD2 to IC50 for mouse 11beta-HSD1. The method, boiled down: (§1)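 Ratio of 11β-HSD2 IC50 to 11β-HSD1 IC50 for the same species (mouse or human). Both IC50s come from microsome-based scintillation proximity assays, averaged over at least two independent experiments with at least duplicate wells per concentration. Only compounds exceeding 50% inhibition in the primary screen were evaluated.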

For experiment [2], the target named is T2, 11-beta-hydroxysteroid dehydrogenase type 2 (Mus musculus, UniProt P51661).
T2 sequence (P51661 whole entry): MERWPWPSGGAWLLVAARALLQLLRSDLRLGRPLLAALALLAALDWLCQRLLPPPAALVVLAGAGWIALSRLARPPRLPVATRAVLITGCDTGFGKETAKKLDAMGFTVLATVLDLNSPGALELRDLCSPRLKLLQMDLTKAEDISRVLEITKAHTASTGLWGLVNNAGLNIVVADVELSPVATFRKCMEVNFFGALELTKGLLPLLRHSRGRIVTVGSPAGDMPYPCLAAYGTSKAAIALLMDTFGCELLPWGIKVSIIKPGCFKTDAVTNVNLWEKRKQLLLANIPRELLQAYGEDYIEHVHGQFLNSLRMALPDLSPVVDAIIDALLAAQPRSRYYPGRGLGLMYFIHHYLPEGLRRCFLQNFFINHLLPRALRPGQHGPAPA
Description: Inhibition of mouse 11beta-HSD2. The gist of the method:
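Scintillation proximity assay using microsomes containing mouse 11β-HSD2. IC50 is averaged over at least two independent experiments, with at least two replicates per concentration.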

For another experiment, the species on record is Homo sapiens. Description: selectivity ratio of IC50 for human 11beta-HSD2 to IC50 for human 11beta-HSD1. The gist of the method:
as §1

For experiment [3], the target named is T3, 11-beta-hydroxysteroid dehydrogenase 1 (Homo sapiens, UniProt P28845). Description: Inhibition of human 11beta-HSD1 expressed in HEK293 cell microsomes assessed as inhibition of [3H]cortisone conversion to [3H]cortisol by scintillation proximity assay. The arrangement: species or system Microsome. The method, boiled down:
(§2)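 Enzyme source: microsomal fraction from HEK-293 cells stably transfected with 11β-HSD1 (human or mouse), incubated with NADPH and [3H]cortisone. The [3H]cortisol product is captured by a monoclonal antibody on protein A-coated SPA beads. IC50 is averaged over at least two independent experiments, at least duplicate per concentration.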

Experiment [4] has as its target 11-beta-hydroxysteroid dehydrogenase 1 (Mus musculus, UniProt P50172). Description: Inhibition of mouse 11beta-HSD1 expressed in HEK293 cell microsomes assessed as inhibition of [3H]cortisone conversion to [3H]cortisol by scintillation proximity assay. The arrangement: species or system Microsome. The gist of the method: as §2
In experiment [5] the target is 11-beta-hydroxysteroid dehydrogenase 1 (Mus musculus) (UniProt P50172). Description: Inhibition of mouse 11beta-HSD1 expressed in HEK293 cell microsomes assessed as inhibition of [3H]cortisone conversion to [3H]cortisol at 1 uM by scintillation proximity assay. Particulars: Microsome. The gist of the method:
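Primary single-concentration screen in the SPA. Mouse 11β-HSD1 HEK-293 stable-transfectant microsomes are incubated with NADPH and [3H]cortisone, and [3H]cortisol is captured by antibody-coupled protein A SPA beads. Inhibitory ratio is the average of two determinations, with deviation from the average of 10% of the average value.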

Experiment [6] deals with T3, 11-beta-hydroxysteroid dehydrogenase 1. Description: Inhibition of human 11beta-HSD1. The method, boiled down:
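Scintillation proximity assay on microsomes from HEK-293 cells stably transfected with human 11β-HSD1. Microsomes were incubated with NADPH and [3H]cortisone. The [3H]cortisol formed was captured by a monoclonal antibody on protein A-coated SPA beads. Compounds were first screened at […]; those giving over 50% inhibition went on to full IC50 determination. Each value comes from at least two independent experiments, with duplicates or more at each concentration.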

In experiment [7] the target is 11-beta-hydroxysteroid dehydrogenase 1 (Rattus norvegicus, UniProt P16232). Description: Inhibition of rat 11beta-HSD1.
Chain of 11-beta-hydroxysteroid dehydrogenase 1 (Rattus norvegicus, UniProt P16232) (P16232 whole entry): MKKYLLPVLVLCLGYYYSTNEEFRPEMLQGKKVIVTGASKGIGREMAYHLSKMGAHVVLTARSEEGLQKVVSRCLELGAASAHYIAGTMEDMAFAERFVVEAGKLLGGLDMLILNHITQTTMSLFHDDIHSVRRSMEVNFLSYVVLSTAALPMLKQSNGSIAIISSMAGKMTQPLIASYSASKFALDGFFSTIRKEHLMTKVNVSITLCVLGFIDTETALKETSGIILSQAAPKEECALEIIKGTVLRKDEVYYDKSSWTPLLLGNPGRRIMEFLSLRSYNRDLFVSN

T3 sequence (P28845 whole entry): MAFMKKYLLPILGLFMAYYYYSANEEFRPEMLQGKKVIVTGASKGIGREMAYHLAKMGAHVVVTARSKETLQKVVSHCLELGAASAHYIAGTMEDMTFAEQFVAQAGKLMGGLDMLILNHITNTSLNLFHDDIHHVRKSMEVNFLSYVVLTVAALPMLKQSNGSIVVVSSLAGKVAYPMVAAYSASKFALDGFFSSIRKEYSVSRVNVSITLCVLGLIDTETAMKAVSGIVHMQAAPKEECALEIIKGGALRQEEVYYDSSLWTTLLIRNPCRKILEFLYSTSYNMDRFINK
Chain of 11-beta-hydroxysteroid dehydrogenase 1 (Mus musculus, UniProt P50172) (P50172 whole entry): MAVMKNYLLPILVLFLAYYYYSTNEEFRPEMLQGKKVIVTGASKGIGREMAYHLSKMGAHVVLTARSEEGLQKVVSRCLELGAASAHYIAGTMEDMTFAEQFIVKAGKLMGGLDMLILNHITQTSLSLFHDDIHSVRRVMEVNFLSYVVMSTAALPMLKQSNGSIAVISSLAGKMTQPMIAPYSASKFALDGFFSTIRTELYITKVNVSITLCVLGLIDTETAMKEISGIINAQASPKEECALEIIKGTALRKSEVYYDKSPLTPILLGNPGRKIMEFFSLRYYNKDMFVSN
Chain of 11-beta-hydroxysteroid dehydrogenase 1 (Mus musculus) (P50172 whole entry, looked up): as the sequence (P50172 whole entry) above

With `C[C@@]1(CO)CCC[C@]2(C)[C@@H]1CC[C@@]13C[C@H](CC[C@H]12)[C@@](O)(CO)C3`, the IC50 is > 1000 µM in [1], > 1000 µM in experiment [2], 0.91 µM in experiment [3] and 2.81 µM in experiment [4]. For the same compound, the Ratio IC50 is > 357 in the experiment filed under Mus musculus and > 1100 in the experiment listed under Homo sapiens.
On to `C=C1C[C@@]23CC[C@H]4[C@@](C)(CCC[C@@]4(C)C(=O)O)[C@@H]2CC[C@@H]1C3` [KAURENOIC ACID], for which, in the experiment listed under Mus musculus, the Ratio IC50 is 1400. Besides, the IC50 in experiment [2] was determined as 500 µM; in [4], 0.357 µM. In [5], the inhibition was 82.4%.
As to `C[C@@]12CCC[C@@](C)(C(=O)O)[C@H]1CC[C@@]13C[C@H](CC[C@H]12)[C@@](O)(CO)C3`, the IC50 in experiment [1] was > 1000 µM; in experiment [2], > 1000 µM; in experiment [3], 1.24 µM; in experiment [4] it was 3.22 µM. For the same compound, the Ratio IC50 was > 311 in the experiment filed under Mus musculus and > 809 in the experiment listed under Homo sapiens.
Turning to `C[C@@H]1CC(n2c(=O)[nH]c3ccccc32)C[C@@H](C)N1C(=O)c1cc(Cl)c(N)c(Cl)c1` (stereo not given in full), the half-maximal inhibitory concentration (IC50) in experiment [6] was determined as 0.022 µM; in [7], 0.039 µM.
Regarding `C=C1C[C@@]23CC[C@@H]4[C@](C)(CO)CCC[C@@]4(C)[C@@H]2CC[C@H]1C3`, the concentration for half-maximal inhibition (IC50) in experiment [1] is 10 µM; in experiment [2], > 1000 µM; in [3], 1.42 µM; in [4], 1.55 µM. The Ratio IC50 in the experiment listed under Mus musculus was > 640; in the experiment filed under Homo sapiens it was 7. The inhibition in experiment [5] is 20.4%.
As to `C=C1[C@H]2CC[C@H]3[C@]4(C)CCC[C@@](C)(C(=O)O)[C@H]4CC[C@]3(C2)[C@H]1O`, in the experiment listed under Mus musculus, the Ratio IC50 was > 387. Also, the IC50 is > 100 µM in experiment [2], > 1 µM in [3] and 0.259 µM in [4]. In addition, the inhibition in experiment [5] was found to be 55.5%.
